# Sampled rows, rich in hits. Any-hit rate of the full collection: about 2.2%.
# F508del corr – CFTR F508del correction in bronchial cells; actives 0.36% (n = 350,000); CFBE cells, YFP halide quenching; stimulated with forskolin plus potentiator P3; % fluorescence drop versus neutral controls; activity (quench increase), % at 7.58 µM; AID 720511;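 active = mean added fluorescence quench of at least 8% versus neutral control, with both replicates also reaching 8%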;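 also: cells transiently co-express mutant CFTR-F508del with the halide-sensitive YFP; corrector assay measuring rescue of mutant channel to the surface after 24 h compound exposure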
# dFosB act – enhances mouse delta FosB homodimer DNA binding | P13346 | purified delta FosB, TAMRA-CDK5 oligo fluorescence polarization; percent of positive-control signal above neutral wells | activation, % at 25 µM | actives 0.99% (n = 340,000);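 active = mean activation above about 17%, with every replicate also reaching it, limit read from the data, passing the limit was not always enough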
# FGF22 binding – FGF22 (human) thermal shift binding | Q9HCT0 | recombinant FGF22 thermal shift, SYPRO orange fluorescence; percent of sucrose octasulfate shift, DMSO zero | activity (Tm shift, normalised), % at 9.99 µM | actives 1.5% (n = 340,000);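 active = mean Tm shift, scaled 0 neutral to 100 positive control, at about 1.3% or above, every replicate too, limit read from the data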
# Target sequence (Q9HCT0 whole entry, looked up): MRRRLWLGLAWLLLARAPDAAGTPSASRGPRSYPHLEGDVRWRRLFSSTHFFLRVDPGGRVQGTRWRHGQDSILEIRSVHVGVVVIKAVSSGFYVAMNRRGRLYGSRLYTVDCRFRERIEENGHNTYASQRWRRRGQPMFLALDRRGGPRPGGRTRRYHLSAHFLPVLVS
# S100A4 inh HTS – inhibitors of human S100A4 binding to myosin IIA peptide | S100A4/TAMRA-MyoIIA peptide fluorescence polarization | inhibition, % at 10.7 µM | actives 0.14% (n = 360,000) | AID 652163;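 active = mean inhibition of at least 70% across replicates, with every replicate also reaching that level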
# Target sequence (P26447 whole entry, looked up): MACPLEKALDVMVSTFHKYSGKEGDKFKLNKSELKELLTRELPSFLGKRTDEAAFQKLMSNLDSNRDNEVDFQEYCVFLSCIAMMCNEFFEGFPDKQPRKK
#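 Material: S100A4 monomer (human). Medium: Calcium-containing HEPES buffer, pH 7.2. Probe or stimulus: labelled myosin peptide probe, 5 nM. Compound dosing: one concentration per compound. Timing: polarization read 5 min after assay mix addition, stable 5–60 min. Benchmarks: DMSO as neutral control, TFP as positive control.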
# * hit, by the source's call; · = no result given; ! = not active in a repeat.
SMILES,F508del corr,dFosB act,FGF22 binding,S100A4 inh HTS
CC(OC(=O)c1cccnc1Cl)C(=O)Nc1ccc2c(c1)OCCO2 (configuration not stated),-2,-12,43*,1
Cc1noc(C)c1NC(=O)N(C)C[C@H]1OCCCC[C@@H](C)Oc2ccc(NC(=O)CCC(F)(F)F)cc2C(=O)N([C@H](C)CO)C[C@@H]1C,0,·,0,-6
C[C@H](NC(=O)C[C@@H]1C[C@@H]2c3cc(NS(C)(=O)=O)ccc3O[C@@H]2[C@@H](CO)O1)c1ccccc1,-1,·,0,49
Nc1nc(Nc2ccccc2)nc(NC2CCCCC2)c1[N+](=O)[O-],-1,73*,0,-1
N#Cc1ccc(-c2ccc3c(c2)[C@@H]2[C@@H](CCN2S(=O)(=O)c2ccccc2F)[C@H](CO)N3)cc1,2,·,0,·
C[C@@H]1CCCCO[C@@H](CN(C)CC2CCCCC2)[C@H](C)CN([C@H](C)CO)C(=O)c2cc(NC(=O)Nc3cccc4ccccc34)ccc2O1,5,·,1.3*,-49
CN1CCc2[nH]c3ccc(C(=O)NN)cc3c2C1,·,20*,·,·
COc1ccc(COC[C@@]23Oc4ccccc4[C@@H](NC(=O)N2C)[C@H]3COC(=O)c2ccc([N+](=O)[O-])cc2)cc1,3,·,0,3
Cc1ccc(S(=O)(=O)Nc2cccc3c2O[C@@H](CN(C)CC2CCCCC2)[C@@H](C)CN([C@H](C)CO)C3=O)cc1,0,·,0,2
O=C(N/N=C/c1cccn1-c1ccc(O)cc1)c1cccc2ccccc12,-1,22*,0,7
CC1(c2ccccc2)NC(=O)N(CC(=O)Nc2ccc([N+](=O)[O-])cc2)C1=O (configuration not stated),-2,-13,43*,7
O=C(Cc1cccc2ccccc12)NN1C(=O)/C(=C\c2cccnc2)SC1=S,1,141*,0,2
CC(Sc1nnc2ccccn12)C(=O)Nc1ccc(Cl)cn1 (configuration not stated),·,1,·,·
COc1ccc(OC)c(-n2c(Cn3c(-c4ccccn4)nc4ccccc43)n[nH]c2=S)c1,0,2,44*,2
CC12C(=O)N(c3nccs3)C(=O)C1(C)C1CCC2O1 (configuration not stated),0,·,43*,6
O=C(CCN1C(=O)/C(=C/c2ccccc2Cl)SC1=S)NCCc1ccc(O)cc1,0,23*,0,-4
CCCNC(=O)N1[C@H](CN(C)C(C)=O)[C@@H](c2ccc(C3=CCCC3)cc2)[C@@H]1CO,0,·,0,1
C[C@@H]1CN([C@@H](C)CO)C(=O)c2cc(C#CCN(C)C)cnc2O[C@H]1CN(C)C(=O)NC1CCCC1,1,·,0,-6
COc1cccc(-c2ccc3n(c2=O)C[C@H]2[C@H](CO)[C@@H](C(=O)NCC4CC4)N(C(C)=O)[C@@H]32)c1,·,·,0,6
Cn1c(=S)[nH]c(=O)c2ncc(=O)[nH]c21,1,7,44*,-8
CC(=O)N1[C@@H]2c3ccc(C4=CCCC4)c(=O)n3C[C@H]1[C@H](CO)[C@H]2C(=O)NCC1CC1,-5,·,·,-2
Cn1c(=O)n(Cc2ccccc2F)c(=O)c2c1nc1n2CCN1Cc1ccco1,2,-4,43*,-1
COc1cccc(/C=N/Nc2nc(Nc3ccccc3)nc(-n3nc(C)cc3C)n2)c1O,·,41*,·,·
C[C@H](CO)N1C[C@H](C)[C@H](CN(C)S(=O)(=O)c2ccc(F)cc2)Oc2c(NC(=O)c3ccc(-c4nccs4)cc3)cccc2C1=O,3,·,-1,10
CCCC(=O)Nc1ccc2c(c1)C(=O)N(C)C[C@H](OC)[C@H](C)CN(Cc1ccccc1)[C@H](C)CO2,-1,·,0,96*
SMILES,F508del corr,dFosB act,FGF22 binding,S100A4 inh HTS
COC(=O)[C@]1(Cc2ccccc2)N[C@H](CN(C)C(=O)c2ccc(C)cc2)[C@@H]2C(=O)N(C)C(=O)[C@@H]21,-2,1,43*,-3
C/C(=N/NC(=O)c1sc(NS(=O)(=O)c2ccc(C)cc2)nc1C)c1sc(N)nc1C,-1,5,43*,7
CCOc1ccc(C(=O)O/N=C(\N)c2ccccn2)cc1,8.2*,0,0,-1
CC1CCCC(NC(=O)CN(C)S(=O)(=O)c2cnc[nH]2)C1C (configuration not stated),-1,8,43*,11
CCN(CC)CCN(C(=O)c1ccc2ccccc2c1)c1nc2cc3c(cc2s1)OCO3,2,53*,0,2
CC[C@@]1(O)C(=O)OCc2c1cc1n(c2=O)Cc2cc3c(N)cccc3nc2-1,1,3,0,6
O=C(COC(=O)/C=C/c1cccc(F)c1)Nc1ccc2[nH]c(=O)[nH]c2c1,-2,9,0,-13
O=C(/C=C/C(=O)N1CCc2ccccc2C1)N1CCc2ccccc2C1,-3,1,0,-3
O=C(Cc1n[nH]c(=O)[nH]c1=O)N/N=C/c1ccccc1,·,3,·,-2
COc1cccc(-c2cnc3c(c2)C(=O)N([C@H](C)CO)C[C@H](C)[C@H](CN(C)C(=O)NC2CCCC2)O3)c1,-1,·,0,-15
COCC(=O)Nc1cccc(-c2ccc3nncn3n2)c1,2,-15,0,-4
CC(C)COC(=O)N(C)C[C@H]1OCc2ccccc2-c2c(n(C)c3ccccc23)C(=O)N([C@H](C)CO)C[C@@H]1C,1,·,0,-3
CSc1ncccc1C(=O)OCC(=O)NCc1ccc2c(c1)OCO2,0,9,43*,1
COc1ccc(/C=C\C(=O)NCC(=O)N/N=C/c2cccc(OC)c2O)cc1,4,47*,0,-2
S=C(NN=C(c1ccccc1)c1ccccn1)N(Cc1ccccn1)Cc1ccccn1,1,-12,-1,-12
COc1ccc([Si](C)(C)[C@H]2[C@H](CCO)O[C@@]3(C(=O)N(Cc4cccc(NC(=O)[C@H](C)O)c4)c4ccccc43)[C@@H]2C)cc1,0,·,2.9*,-20
C[C@H](CO)N1C[C@H](C)[C@@H](CN(C)C)Oc2ccc(NC(=O)c3ccncc3)cc2C1=O,-4,·,0,1
N#CCC(=O)c1ccccc1Oc1ccc(Cl)cc1,2,-7,44*,-1
C[C@@H]1CN([C@H](C)CO)C(=O)c2cccc(NC(=O)CCCCCC(=O)Nc3ccccc3N)c2O[C@H]1CN(C)S(=O)(=O)c1cccs1,0,·,0,74*
Cc1ccc(NC(=O)c2ccc(Br)o2)cc1S(=O)(=O)N(C)C,-2,-15,43*,-1
OCCC1CN(Cc2cccn2-c2cccnc2)CCN1Cc1ccc(F)cc1 (configuration not stated),0,-6,0,0
C[C@@H]1CCCCO[C@@H](CN(C)C(=O)Nc2cccc3ccccc23)[C@H](C)CN([C@H](C)CO)C(=O)c2cc(NC(=O)c3ccccc3)ccc2O1,2,·,0,-2
CC(C)NC(=O)N(C)C[C@@H]1Oc2cc(C#Cc3ccc(F)cc3)ccc2S(=O)(=O)N([C@@H](C)CO)C[C@@H]1C,1,·,0,-6
COc1ccc([N+](=O)[O-])cc1/C=N/NC(=O)Cc1ccccc1,-3,0,44*,-3
O=c1[nH]nc(CNc2cccc(C(F)(F)F)c2)c2ccccc12,0,-5,0,0
Cc1cc(C)n(-c2cccc(CN(C)Cc3nc(-c4cnccn4)no3)c2)n1,-6,-1,44*,1
Cn1c(/C=N/Nc2nc3ccccc3[nH]2)nc2ccccc21,·,-2,1,2
